Screens (PubChem BioAssay)
VLA-4 inh: inhibition in human VLA-4 binding assay, primary screen, VLA-4 allosteric modulator project, MLPCN library, flow cytometry, VLA-4 expressing cells | inhibition, % (about 7 µM as worked out from the volumes in the protocol) | ligand binding flow cytometry | Integrin alpha-4 (Homo sapiens), P13612 | actives 0.2% (n = 330,000) | AID 2557, 2010; in the data active = inhibition above about 50%
TAAR1 agonist: human TAAR1 agonists, primary screen, Fluo-8 calcium fluorescence, CHO RD-HGA16 cells; activation, % at 3 µM; actives 0.99% (n = 360,000); AID 624467, 2012; vehicle wells 0%, saturating PEA agonist 100%; Trace amine-associated receptor 1 (Homo sapiens), Q96RJ0;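 active = activation above the mean activation of all test compounds in the run plus 3 SD, cut at about 38% in these data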
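Test system: RD-HGA16 (CHO) cells co-expressing Gα16 and hTAAR1; dosing: one-point dosing at 3 µM (nominal); timing: 17-24 h seeding, 75 min 37 °C dye, 30 min RT; signal: kinetic Fluo-8 calcium fluorescence; read-out basis: % activation relative to PEA EC100 response; controls: DMSO and PEA EC100; replicates: n 1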
TAAR1 antagonist: human TAAR1 antagonists, primary screen, Fluo-8 calcium fluorescence, CHO RD-HGA16 cells; inhibition, % at 3 µM; AID 624466, 2012; antagonist; actives 1.5% (n = 360,000); Trace amine-associated receptor 1 (Homo sapiens), Q96RJ0;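 active = inhibition above a per-plate cutoff, the mean inhibition of test compounds on that plate plus 3 SD, cut at about 49% in these data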
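Material: RD-HGA16 CHO cells with stable hTAAR1 and Gα16; Dosing: single nominal final test compound concentration of 3 µM; Schedule: seeding 17-24 h prior, 75-min 37 °C, 30-min RT dye loading; Detection: kinetic Fluo-8 calcium fluorescence measurement; Measure: % inhibition from peak post-agonist over basal fluorescence ratio; Benchmarks: vehicle and agonist controls.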
Rce1 inhib: yeast Rce1p protease inhibitors, primary screen, biochemical, fluorescence, cell-free homogeneous | CAAX prenyl protease 2 (Saccharomyces cerevisiae (strain ATCC 204508 / S288c)), Q03530 | yeast membranes, quenched prenylated peptide cleavage fluorescence | calls only | actives 0.27% (n = 290,000) | AID 2563, 2010;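 active = fall in fluorescence gain of 50% or more versus controls, with final raw signal at or below 3038400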
Platelet DG rel: inhibitors of platelet dense granule secretion, primary screen, cell-based, MLPCN, human platelets; human platelet-rich plasma, SFLLRN dense granule ATP release, luminescence; actives 0.22% (n = 300,000); inhibition, %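 (compounds screened at 7.5 µM in platelet-rich plasma)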;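 active = mean replicate score, as percent of positive control, at or above 50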
VLA-4 mod pick: retest of VLA-4 allosteric modulators, confirmation, cell-based, cherry-picked plates, U937, HUTS-21 LIBS antibody; shares compounds with VLA-4 inh; U937 cells, HUTS-21 LIBS mAb binding, flow cytometry; LDV ligand present at threefold Kd; inhibition, % at 6.7 µM; actives 2% (n = 1,300); in the data active = inhibition above about 40%
Of the large screens only hits and unclear results are named; the others gave an inactive call (follow-up assays come after a bar, where shown); ! = a repeat was not active. Sampled rows, rich in hits. Any-hit rate of the full collection: about 2.6%.

Clc1cccc(N/N=C/c2ccc(N3CCOCC3)cc2)c1	none
COc1ccccc1CNC(=O)CCS(=O)(=O)c1ccc2c(c1)CCN2C(C)=O	none
CCc1ccc2[nH]c(=O)c(CN(Cc3ccccc3)Cc3nnnn3Cc3ccco3)cc2c1	none
O=C(Cn1c(=O)oc2ccccc21)N1CCCC1	none | VLA-4 mod pick inactive
O=C(COc1ccc(/C=N/NC(=O)c2cc3ccccc3o2)cc1Cl)Nc1ccccc1	VLA-4 inh 78.3 (no result: TAAR1 agonist, TAAR1 antagonist) | VLA-4 mod pick 61.2
COC(=O)C(Cc1cnc[nH]1)NC(=O)C1CCC(=O)N1 (stereo not drawn)	VLA-4 inh 58 | VLA-4 mod pick inactive
Cc1ccc(S(=O)(=O)C2(C(=O)Nc3ccc4c(c3)OCO4)CC2)cc1	VLA-4 inh 51 | VLA-4 mod pick inactive
COc1cc(CN2CCc3ccc(NC(=O)CCc4ccccc4OC)cc3C2)ccc1O	none
O=C(Nc1nc(-c2nc3ccccc3s2)cs1)c1ccco1	VLA-4 inh 78 | VLA-4 mod pick inactive
Cc1ccc([C@H]2C[C@H](n3cc(C4CC4)nn3)[C@@H](O)CN2C(=O)c2cccs2)cc1	none (no result: VLA-4 inh, Rce1 inhib, Platelet DG rel)
CCc1ccc(NC(=O)Cn2cnc([N+](=O)[O-])c2)cc1	VLA-4 inh 53.8 (no result: Rce1 inhib) | VLA-4 mod pick inactive
O=C(NCCN1C(=O)S/C(=C\c2cccnc2)C1=O)c1cc(S(=O)(=O)N2CCOCC2)ccc1F	none
Cc1ccc2nc(-c3ccccc3)cc(C(=O)N3CCN(S(=O)(=O)c4c(C)noc4C)CC3)c2c1	none (no result: Rce1 inhib, Platelet DG rel) | VLA-4 mod pick inactive
COCCCN(C(=O)CCOc1ccc(C)cc1)c1c(N)n(Cc2ccccc2)c(=O)[nH]c1=O	VLA-4 inh 49.8 | VLA-4 mod pick inactive
CN(C(=O)Cn1c(=O)oc2ccccc21)C1CCCCC1	none (no result: Rce1 inhib, Platelet DG rel) | VLA-4 mod pick inactive
Cc1ccc2c(c1)c1c(n2CC(O)CNC2CCCCC2)CCCC1 (stereo not drawn)	VLA-4 inh 51.8 | VLA-4 mod pick inactive
COc1ccc(OC)c(-c2nc(C(=O)NCC3CCCO3)cc3c2[nH]c2ccccc23)c1 (stereo not drawn)	none
CCOC(=O)Cn1nnnc1CN(Cc1ccccc1)Cc1cc2cc(CC)ccc2[nH]c1=O	VLA-4 inh 71 | VLA-4 mod pick inactive
CCOC(=O)C1(S(=O)(=O)c2ccc(Cl)cc2)CCN(Cc2ccc(Cl)cc2)CC1	VLA-4 inh 59.2 | VLA-4 mod pick inactive
OC[C@H]1O[C@@H](n2cnc3c(Nc4ccccc4)ncnc32)[C@H](O)[C@@H]1O	none | VLA-4 mod pick inactive
CCOC(=O)C1(S(=O)(=O)c2ccccc2)CCN(Cc2ccc(Cl)cc2)CC1	VLA-4 inh 74.3 | VLA-4 mod pick inactive
COCC(=O)OC1CCn2c1nc1c2C(=O)C(C)=C(NC(C)=O)C1=O (stereo not drawn)	none (no result: VLA-4 inh, Rce1 inhib, Platelet DG rel)
COc1ccc2[nH]c(=O)c(-c3noc(-c4ccccc4)n3)cc2c1	VLA-4 inh 96 | VLA-4 mod pick inactive
COc1ccccc1OCC(O)CN1CCN(CC(=O)Nc2c(C)cccc2C)CC1 (stereo not drawn)	VLA-4 inh 51! | VLA-4 mod pick inactive
CCNC(=O)c1cc2c(c(-c3cccc(-c4ccccc4F)c3)n1)[C@@H](CCO)N(C(=O)CC1CC1)C2	none (no result: VLA-4 inh, Rce1 inhib, Platelet DG rel)
O=C(COC(=O)c1ccc(OC(F)F)cc1)NCC1CCCO1 (stereo not drawn)	none (no result: VLA-4 inh, Rce1 inhib, Platelet DG rel)
O=S(=O)(Nc1ncccn1)c1ccccc1	none | VLA-4 mod pick inactive
CCCNC(=O)c1cc(C2CCCCN2C(=O)c2ccc(NC(C)=O)cc2)on1 (stereo not drawn)	none (no result: VLA-4 inh, Rce1 inhib, Platelet DG rel)
COc1ccc(S(=O)(=O)NCC2CCCO2)cc1NC(=O)c1ccccc1 (stereo not drawn)	none
O=C(Nc1ccc2oc(-c3ccccc3)nc2c1)c1cccnc1	none
Cc1cc(C(=O)OCC(=O)N(C)c2ccccc2)c2ccccc2n1	none (no result: Rce1 inhib, Platelet DG rel)
Cc1ccnc(NS(=O)(=O)c2ccc(NC(=O)C(C)(C)C)cc2)n1	none
COc1cc(/C=N/NC(=O)c2ccncc2)c([N+](=O)[O-])cc1OC	VLA-4 inh 57 | VLA-4 mod pick inactive
Cc1ccc(NC(=O)N(C)c2ccccc2)cc1	none | VLA-4 mod pick inactive
COc1ccc(C(C)(O)c2nc(-c3cccc(C(C)C)c3)cs2)cc1 (stereo not drawn)	none (no result: VLA-4 inh, Rce1 inhib, Platelet DG rel)
CC(C)(C)NCC(O)CON=C1c2ccccc2-c2ccccc21 (stereo not drawn)	VLA-4 inh 55 | VLA-4 mod pick inactive
CC(=O)c1ccc(N2CCN(C(=S)Nc3ccc(Oc4ccccc4)cc3)CC2)cc1	none
Oc1ccc(Cl)cc1N=Nc1ccccc1	none
CCCC(=O)Nc1ccc(C(=O)Nc2nc(CC(=O)OCC)cs2)cc1	VLA-4 inh 56 | VLA-4 mod pick inactive
CC(Oc1cccc(Cl)c1)C(=O)Nc1nc(-c2ccccn2)cs1 (stereo not drawn)	VLA-4 inh 52.6 | VLA-4 mod pick inactive
O=C(Oc1ccc(F)cc1C(=O)/C=C/c1cccs1)c1cccc([N+](=O)[O-])c1	VLA-4 inh 50 (no result: Platelet DG rel) | VLA-4 mod pick 41
O=C(NCCc1ccccc1)c1ncn[nH]1	none
COc1ccc(C(=O)NCc2ccc(F)cc2)cc1S(=O)(=O)N1CCCC1	none (no result: VLA-4 inh, Rce1 inhib, Platelet DG rel)
CC(=O)Nc1ccc(S(=O)(=O)Nc2nccc(C)n2)cc1	none | VLA-4 mod pick inactive
COc1ccc(/C=N/Nc2nc(-c3ccc(C)cc3)c(NC(C)=O)s2)cc1OC	none
Cc1cc(NC(=O)COC(=O)CCS(=O)(=O)c2cc(Cl)ccc2Cl)no1	none
CN(CC(=O)Nc1cccc(F)c1)C(=O)Cn1c(=O)oc2ccccc21	none (no result: Rce1 inhib, Platelet DG rel) | VLA-4 mod pick inactive
CN1C(=O)C(C)(C)c2cc(S(=O)(=O)N3CCN(c4ccccc4F)CC3)ccc21	none | VLA-4 mod pick inactive
O=C(N/N=C\c1cccnc1)c1cc(-c2ccc(Cl)s2)[nH]n1	VLA-4 inh 55 | VLA-4 mod pick inactive
CCCc1cc(C(=O)N2CCCC(C(=O)c3cc(C)c(OC)c(C)c3)C2)n(C)n1 (stereo not drawn)	VLA-4 inh 106 | VLA-4 mod pick inactive
O=C(COc1ccccc1-c1ccccc1)NN=C1CCCC1	none (no result: Rce1 inhib)
CCOC(=O)c1c(C)[nH]c(C(=O)COC(=O)CN2C(=O)C3CCCCC3C2=O)c1C (stereo not drawn)	none
